The test system of assay [1] is Aorta. The assay can be described thus: Vasorelaxant activity in Wistar rat endothelium-denuded aortic rings assessed as reduction of KCl-induced contraction in presence of glibenclamide relative to control. Format: functional. The gist of the method: (§1)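 Endothelium-denuded Wistar rat aortic rings; 1 μM glibenclamide added before the 25 mM KCl contraction, then test agent added cumulatively in 3-fold increasing concentrations. Vasorelaxation expressed as % of KCl-induced tone; pIC50 from the half-reduction of tone; 5−10 experiments.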

The subject of assay [2] is Aorta. The experiment in a line: Vasorelaxant activity in Wistar rat endothelium-denuded aortic rings assessed as reduction of KCl-induced contraction. Format: functional, tissue-based. The essentials: (§2)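 Thoracic aortic rings from male Wistar rats (250−350 g), endothelium removed. Removal confirmed by <10% relaxation to 10 μM ACh. Rings contracted with 25 mM KCl; at plateau, test agent added cumulatively in 3-fold increasing concentrations. DMSO stocks (10 mM) diluted in water. Emax given as % of KCl tone; pIC50 is the half-reduction of tone; 5−10 experiments.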

Assay [3] has as its system Aorta. The experiment in a line: Vasorelaxant activity in Wistar rat endothelium-denuded aortic rings assessed as reduction of KCl-induced contraction relative to control. Format: functional. The essentials: as §2
Assay [4] relates to Aorta. The assay can be described thus: Vasorelaxant activity in Wistar rat endothelium-denuded aortic rings assessed as reduction of KCl-induced contraction in presence of glibenclamide. Format: functional, tissue-based. The essentials:
as §1

A short description of assay [5]: (§3) Activation of ATP-sensitive potassium channel in human aortic smooth muscle cells assessed as membrane hyperpolarization by DiBAC4(3) dye-based spectrofluorimetric analysis. The essentials: (§4)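 HASMCs grown in medium 231 with SMGS at 37 °C, 5% CO2, seeded on gelatin 24 h before use. Loaded 1 h with 2.5 μM DiBAC4(3) in HEPES buffer pH 7.4 at room temperature. Fluorescence read at ex 488 / em 520 nm before and after compound. Relative fluorescence decrease (Ft−F0)/F0 expressed as % of the 100 μM LCRK effect. pEC50 derived; six replicates.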

For assay [6], the species on record is Homo sapiens. The experiment in a line: Activation of ATP-sensitive potassium channel in human aortic smooth muscle cells assessed as membrane hyperpolarization at 10 uM by DiBAC4(3) dye-based spectrofluorimetric analysis in presence of glibenclamide. The essentials: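 Same DiBAC4(3) setup in HASMCs (2.5 μM dye, 1 h loading, pH 7.4, ex 488 / em 520 nm). Glibenclamide was added 10 min before the test agent. Relative fluorescence decrease expressed as % of the 100 μM LCRK maximal effect; six replicates.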

Assay [7] deals with Aorta. The assay can be described thus: Vasorelaxant activity in Wistar rat endothelium-denuded aortic rings relative to LCRK. Format: functional. The essentials:
as §2

Assay [8] is filed under the species Rattus norvegicus. The experiment in a line: Activation of ATP-sensitive potassium channel in Wistar rat pancreatic islets assessed as reduction in high glucose-induced insulin secretion after 1 hr by radioimmunoassay. The gist of the method: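 Islets from male Wistar rats (200−250 g), collagenase isolation, cultured 24 h in RPMI (5.6 mM glucose). Batches of 10 islets preincubated 30 min in KRH pH 7.4 with 2.8 mM glucose and 1% BSA, then incubated 1 h with 2.8 or 16.7 mM glucose ± test agent at 1 to 1000 nM. Released insulin measured by RIA. At least five replicas.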

Assay [9] is filed under the species Homo sapiens. The description is as §3. The essentials: as §4
For assay [10], the species on record is Homo sapiens. The experiment in a line: Activation of ATP-sensitive potassium channel in human aortic smooth muscle cells assessed as membrane hyperpolarization at 0.1 to 100 uM by DiBAC4(3) dye-based spectrofluorimetric analysis relative to LCRK. The gist of the method:
as §4

The species named for assay [11] is Rattus norvegicus. The assay can be described thus: Activation of ATP-sensitive potassium channel in Wistar rat pancreatic islets assessed as reduction in high glucose-induced insulin secretion at 80 uM after 1 hr by radioimmunoassay in presence of glibenclamide. The gist of the method: (§5)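 Islets from male Wistar rats (200−250 g), isolated by collagenase duct cannulation with density-gradient purification and cultured 24 h in RPMI (5.6 mM glucose). Ten islets per well were preincubated 30 min in KRH pH 7.4 with 2.8 mM glucose and 1% BSA, then incubated 1 h with 16.7 mM glucose ± glibenclamide 1 μM. Released insulin was measured by RIA, at least five replicas.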

For assay [12], the species on record is Rattus norvegicus. The assay can be described thus: Activation of ATP-sensitive potassium channel in Wistar rat pancreatic islets assessed as reduction in high glucose-induced insulin secretion at 80 uM after 1 hr by radioimmunoassay. The essentials: as §5

Each structure is given as a SMILES string. pEC50, pIC50: −log10 of the molar value. Calls of active or inactive are those of the source. No cut-off for these calls is given here.

13 compounds from ChEMBL document CHEMBL2380266, “1,4-Benzothiazine ATP-sensitive potassium channel openers: modifications at the C-2 and C-6 positions” (J Med Chem, 2013) can be followed below.

Consider `O=C1CCC=C1N1CCSc2ccc(C(F)(F)F)cc21`, for which the figures for the Emax in assay [1] and in assay [3] were 64% and 94%, respectively. Further, the results for the pIC50 in assay [2] and in [4] were 6.27 and 4.63, respectively.

In the case of `CC1(C)CN(C2=CCCC2=O)c2ccccc2S1`, the maximum response (Emax) is 61% in [1] and 90% in assay [3]. Also, the pIC50 is 6.14 in assay [2] and 4.68 in assay [4].

As for `CC1(C)Oc2ccc(C#N)cc2[C@@H](N2CCCC2=O)[C@@H]1O` [LEVCROMAKALIM], the results for the maximal response (Emax) in assay [1] and in assay [3] were 93% and 99%, respectively. Also, the pIC50 was 6.49 in assay [2] and 5.60 in assay [4]. Further, the pEC50 in [5] is 5.27. For the same compound, the result in assay [6] was inactive.

For the compound `CC(=O)Nc1ccc2c(c1)N(C1=CCCC1=O)CC(C)(C)S2`, the pIC50 in assay [2] is 5.18. Also, in assay [3], the Emax came out at 97%.

Take `CC1(C)CN(C2=CCCC2=O)c2cc(C(F)(F)F)ccc2S1`: the maximum response (Emax) was 96% in [1] and 92% in [3]. The values for the negative-log IC50 (pIC50) in assay [2] and in assay [4] were 10.38 and 8.08, respectively.

For `CC1(C)CN(C2=CCCC2=O)c2cc(N)ccc2S1`, in assay [2], the pIC50 is 5.40. For the same compound, the Emax in [3] was 96%.

On to `CC1(C)CSc2ccc(C(F)(F)F)cc2N1C1=CCCC1=O`, for which, in [2], the pIC50 is 7.18. Further, the Emax in [3] came out at 89%.

Regarding `Cc1ccc2c(c1)N(C1=CCCC1=O)CC(C)(C)S2`, the results for the maximal response (Emax) in [1] and in assay [3] were 78% and 89%, respectively. Moreover, the pIC50 is 6.03 in assay [2] and 4.71 in assay [4].

Regarding `CC(C)CN(CC(C)C)S(=O)(=O)c1ccc2c(c1)N(C1=CCCC1=O)CC(C)(C)S2`, in [2], the negative logarithm of the IC50 (pIC50) was 6.10. In addition, the maximal effect (Emax) in [3] came to 85%.

Turning to `CC(=O)c1ccc2c(c1)N(C1=CCCC1=O)CC(C)(C)S2`, the Emax is 77% in assay [1], 88% in [3] and 103% in assay [10]. The negative logarithm of the IC50 (pIC50) in [2] was 8.84; in assay [4] it was 7.25. Moreover, in assay [7], the Ratio was found to be 100. Further, the outcome in [8] and in [6] was inactive. The Activity entry in assay [9] was “Dose-dependent effect”. Moreover, the negative logarithm of the EC50 (pEC50) in assay [5] was 6.93.

On to `CC1=Nc2ccc(Cl)cc2S(=O)(=O)N1`, for which the outcome in assay [11] was inactive. Further, the outcome in [12] was Active.

In the case of `CC1CN(C2=CCCC2=O)c2cc(C(F)(F)F)ccc2S1` (stereo not given), the Emax in assay [1] stood at 63%; in [3], 94%; in assay [10], 106%. For the same compound, the negative logarithm of the IC50 (pIC50) was 8.08 in [2] and 6.15 in assay [4]. Moreover, the Ratio in assay [7] is on record as 10. Also, the Activity result in assay [9] is “Dose-dependent effect”. In addition, the negative logarithm of the EC50 (pEC50) in assay [5] is 6.87. In addition, the outcome in [6] was inactive.

Regarding `CCc1ccc2c(c1)N(C1=CCCC1=O)CC(C)(C)S2`, the maximal response (Emax) was found to be 69% in assay [1], 97% in assay [3] and 98% in assay [10]. The negative logarithm of the IC50 (pIC50) in [2] was 6.81; in assay [4], 5.19. Besides, the result in assay [8] and in assay [6] was inactive. For the same compound, the Activity entry in [9] was “Dose-dependent effect”. The pEC50 in assay [5] was 5.13.

For orientation: Emax means the maximal effect, on the per cent scale that the assay sets. Broadly, the pIC50 is the IC50 on a negative log10 scale, so that one unit is a factor of ten. Usually pEC50 stands for −log10 of the EC50, conventionally taken in molar units.
